According to ChEMBL document CHEMBL1154279, “Cytotoxic compounds from the stems of Cinnamomum tenuifolium” (J Nat Prod, 2009):

What was measured:
Type in all cases: functional
DU-145 [1] = test: Cell cycle arrest in human DU145 cells assessed as accumulation of cells at G2/M phase at 1 uM after 24 hrs using propidium iodide stain by flow cytometry
How it was run: (§1)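 DU145 cells treated with 1, 5, 10 or 100 µM for 24 or 72 h; vehicle 1% DMSO in water. Adherent and floating cells pooled, fixed in PBS-MeOH (1:2) at 4 °C for at least 18 h, then stained 30 min at room temperature in the dark with propidium iodide 50 µg/mL plus RNase A 50 µg/mL. Flow cytometry, excitation 488 nm, emission above 580 nm, doublets gated out. Sub-G1 region taken as DNA damage; at least three runs.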

DU-145 [2] = test: Cell cycle arrest in human DU145 cells assessed as accumulation of cells at sub-G1 phase at 5 uM after 24 hrs using propidium iodide stain by flow cytometry; how it was run: as §1
DU-145 [3] = test: Cell cycle arrest in human DU145 cells assessed as accumulation of cells at G1 phase at 5 uM after 24 hrs using propidium iodide stain by flow cytometry; how it was run: as §1
DU-145 [4] = test: Cell cycle arrest in human DU145 cells assessed as accumulation of cells at S phase at 5 uM after 24 hrs using propidium iodide stain by flow cytometry; how it was run: as §1
DU-145 [5] = test: Cell cycle arrest in human DU145 cells assessed as accumulation of cells at G2/M phase at 5 uM after 24 hrs using propidium iodide stain by flow cytometry; how it was run: as §1
DU-145 [6] = test: Cell cycle arrest in human DU145 cells assessed as accumulation of cells at sub-G1 phase at 10 uM after 24 hrs using propidium iodide stain by flow cytometry; how it was run: as §1
DU-145 [7] = test: Cell cycle arrest in human DU145 cells assessed as accumulation of cells at G1 phase at 10 uM after 24 hrs using propidium iodide stain by flow cytometry; how it was run: as §1
DU-145 [8] = test: Cell cycle arrest in human DU145 cells assessed as accumulation of cells at S phase at 10 uM after 24 hrs using propidium iodide stain by flow cytometry; how it was run: as §1
DU-145 [9] = test: Cell cycle arrest in human DU145 cells assessed as accumulation of cells at G2/M phase at 10 uM after 24 hrs using propidium iodide stain by flow cytometry; how it was run: as §1
DU-145 [10] = test: Cell cycle arrest in human DU145 cells assessed as accumulation of cells at sub-G1 phase at 100 uM after 24 hrs using propidium iodide stain by flow cytometry; how it was run: as §1
DU-145 [11] = test: Cell cycle arrest in human DU145 cells assessed as accumulation of cells at G1 phase at 100 uM after 24 hrs using propidium iodide stain by flow cytometry; how it was run: as §1
DU-145 [12] = test: Cell cycle arrest in human DU145 cells assessed as accumulation of cells at S phase at 100 uM after 24 hrs using propidium iodide stain by flow cytometry; how it was run: as §1
DU-145 [13] = test: Cell cycle arrest in human DU145 cells assessed as accumulation of cells at G2/M phase at 100 uM after 24 hrs using propidium iodide stain by flow cytometry; how it was run: as §1
DU-145 [14] = test: Cell cycle arrest in human DU145 cells assessed as accumulation of cells at G2/M phase at 100 uM after 72 hrs using propidium iodide stain by flow cytometry; how it was run: as §1
DU-145 [15] = test: Cell cycle arrest in human DU145 cells assessed as accumulation of cells at S phase at 100 uM after 72 hrs using propidium iodide stain by flow cytometry; how it was run: as §1
DU-145 [16] = test: Cell cycle arrest in human DU145 cells assessed as accumulation of cells at G1 phase at 100 uM after 72 hrs using propidium iodide stain by flow cytometry; how it was run: as §1
DU-145 [17] = test: Cell cycle arrest in human DU145 cells assessed as accumulation of cells at sub-G1 phase at 100 uM after 72 hrs using propidium iodide stain by flow cytometry; how it was run: as §1
DU-145 [18] = test: Cell cycle arrest in human DU145 cells assessed as accumulation of cells at G2/M phase at 10 uM after 72 hrs using propidium iodide stain by flow cytometry; how it was run: as §1
DU-145 [19] = test: Cell cycle arrest in human DU145 cells assessed as accumulation of cells at S phase at 10 uM after 72 hrs using propidium iodide stain by flow cytometry; how it was run: as §1
DU-145 [20] = test: Cell cycle arrest in human DU145 cells assessed as accumulation of cells at G1 phase at 10 uM after 72 hrs using propidium iodide stain by flow cytometry; how it was run: as §1
DU-145 [21] = test: Cell cycle arrest in human DU145 cells assessed as accumulation of cells at sub-G1 phase at 10 uM after 72 hrs using propidium iodide stain by flow cytometry; how it was run: as §1
DU-145 [22] = test: Cell cycle arrest in human DU145 cells assessed as accumulation of cells at G2/M phase at 5 uM after 72 hrs using propidium iodide stain by flow cytometry; how it was run: as §1
DU-145 [23] = test: Cell cycle arrest in human DU145 cells assessed as accumulation of cells at S phase at 5 uM after 72 hrs using propidium iodide stain by flow cytometry; how it was run: as §1
DU-145 [24] = test: Cell cycle arrest in human DU145 cells assessed as accumulation of cells at G1 phase at 5 uM after 72 hrs using propidium iodide stain by flow cytometry; how it was run: as §1
DU-145 [25] = test: Cell cycle arrest in human DU145 cells assessed as accumulation of cells at sub-G1 phase at 5 uM after 72 hrs using propidium iodide stain by flow cytometry; how it was run: as §1
DU-145 [26] = test: Cell cycle arrest in human DU145 cells assessed as accumulation of cells at G2/M phase at 1 uM after 72 hrs using propidium iodide stain by flow cytometry; how it was run: as §1

Work on CCCCCCCCCCCCCCCCCCCCCCCC/C=C(/C(=O)OC)[C@@H](O)C(C)=O [SECOTENUIFOLIDE A] yielded an Activity (DU-145 [1]) of 43.3%, an Activity (DU-145 [2]) of 19.02% and an Activity (DU-145 [3]) of 34.96%. The Activity (DU-145 [4]) was 4.96%, the Activity (DU-145 [5]) was 37.88% and the Activity (DU-145 [6]) was 19.72%. For the same compound, the Activity (DU-145 [7]) was 36.97%, the Activity (DU-145 [8]) was 3.8% and the Activity (DU-145 [9]) was 36.57%. The Activity (DU-145 [10]) was 24.88%, the Activity (DU-145 [11]) was 35.57% and the Activity (DU-145 [12]) was 10.04%. For the same compound, the Activity (DU-145 [13]) was 26.4%, the Activity (DU-145 [14]) was 30% and the Activity (DU-145 [15]) was 5.38%. For the same compound, the Activity (DU-145 [16]) was 28.57%, the Activity (DU-145 [17]) was 32.57% and the Activity (DU-145 [18]) was 30.83%. It also gave an Activity (DU-145 [19]) of 3.62%, an Activity (DU-145 [20]) of 48.3% and an Activity (DU-145 [21]) of 16.18%. It also gave an Activity (DU-145 [22]) of 31.74%, an Activity (DU-145 [23]) of 4.05% and an Activity (DU-145 [24]) of 48.96%. For the same compound, the Activity (DU-145 [25]) was 14.24% and the Activity (DU-145 [26]) was 33.68%.
